We go through one compound from paper PMC3629956 (Molecular imaging and biology : MIB : the official …, 2012).

Data set [1] deals with U87MG human glioblastoma cells. Kind of data set: Cell efflux. It counts as cell-based. Particulars: after 2 h efflux incubation. The gist of the method: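 Cells seeded at 2.5×10^5/well 24 h ahead, then loaded with 370 kBq/well radiotracer for 2 h at 37°C to allow internalization. After two PBS washes, cells were kept in culture medium for 15, 30, 60 and 120 min, washed three times with PBS and detached with 0.25% trypsin/0.02% EDTA. Cell-bound activity was gamma counted and expressed as % of added dose after decay correction. Two experiments, triplicate wells.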

Data set [2] is described as follows: Probe stability in PBS. The format is physicochemical. The conditions noted are these: PBS pH 7.4, 37°C, 3.7 MBq in 0.5 mL, HPLC. The gist of the method:
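Radiolabeled peptide (3.7 MBq) was added to 0.5 mL PBS and held at 37°C for 1, 6 and 24 h. At each time an aliquot was taken and radiochemical purity was measured by radio-HPLC on a C18 reversed-phase column, with UV at 214/254 nm. Results are given as % intact tracer.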

The nature of data set [3]: in vivo. Particulars: female, athymic nude, mouse, 7.4 MBq, total radioactivity.
The format of data set [4] is physicochemical. The conditions noted are these: pH 7.4.

Where a SMILES comes first, the peptide text is derived from it. Bridges are numbered along the chain shown (N, C = ends). The star is where a group is joined. DOTA = O=C(O)CN1CCN(CC(=O)O)CCN(CC(=O)*)CCN(CC(=O)O)CC1

Consider `NCCCC[C@@H]1NC(=O)[C@@H]2CCCN2C(=O)[C@H](CC(N)=O)NC(=O)[C@H](CO)NC(=O)[C@H](CC(N)=O)NC(=O)CNC(=O)[C@@H](NC(=O)CN2CCN(CC(=O)O)CCN(CC(=O)O)CCN(CC(=O)O)CC2)CSSC[C@@H](C(N)=O)NC(=O)[C@H](CO)NC1=O` [^64Cu-DOTA-GX1, metal not drawn] ({DOTA}-CGNSNPKSC-NH2; disulfide 1-9; N-terminus and C-terminus assumed), for which, in data set [1], the “radioactivity still associated with the cells” value is 76%. In addition, the “percentage of intact tracer in PBS” value in data set [2] (6 h incubation) is on record as “more than 95%”; in data set [2] (24 h incubation) it was “more than 91%”. Moreover, the tissue uptake at 24 h in data set [3] (U87MG tumor uptake (biodistribution)) worked out at 6.46 ± 0.29 %ID/g; in data set [3] (liver uptake (biodistribution)), 5.03 ± 0.14 %ID/g. For the same compound, the “octanol/water partition coefficient (log P)” value in data set [4] was −2.42±0.003.

As usually defined, the tissue uptake is the percentage of the injected dose found per gram of tissue.
